Screening results deposited in PubChem by several laboratories.
Compounds with a hit are over-represented: about 1.4% of the library has one in this group of screens.
Tn7 DDE FP – DD(E)-Tn7 binding inhibition, primary FP screen; FP displacement of FITC-Tn7 peptide from fibrin DD(E); 0% = median of compound wells per plate; 370,000 compounds, 0.13% hits; P02675; inhibition, % at 8.3 µM;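 active means inhibition above the mean of compounds falling within the control limits plus 3 SD of them, cut at about 14% in these data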;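 further: 0% = plate median of compound wells and 100% = 10 µM Aha-Tn7 peptide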
Target sequence (P02675 whole entry, looked up): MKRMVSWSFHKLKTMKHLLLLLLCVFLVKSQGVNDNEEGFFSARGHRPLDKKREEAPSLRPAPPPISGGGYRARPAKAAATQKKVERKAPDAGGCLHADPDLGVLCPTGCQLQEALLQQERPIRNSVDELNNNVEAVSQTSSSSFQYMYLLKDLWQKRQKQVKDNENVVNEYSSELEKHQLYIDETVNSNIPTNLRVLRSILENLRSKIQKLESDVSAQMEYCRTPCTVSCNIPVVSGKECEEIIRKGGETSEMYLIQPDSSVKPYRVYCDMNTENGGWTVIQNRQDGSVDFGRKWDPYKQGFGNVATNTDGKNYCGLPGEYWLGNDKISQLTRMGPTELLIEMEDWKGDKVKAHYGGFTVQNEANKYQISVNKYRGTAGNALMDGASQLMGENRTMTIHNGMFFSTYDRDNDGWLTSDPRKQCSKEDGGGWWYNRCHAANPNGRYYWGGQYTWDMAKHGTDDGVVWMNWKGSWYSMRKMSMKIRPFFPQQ
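Assay system: human fibrin DD(E). Input: DD(E) 2 µM final. Medium: Tris buffer with calcium and detergent, pH 7.8. Compound dosing: single point at 8.3 µM. Timing: 10 min plus 3 h, room temperature. Technique: fluorescence polarization of the labelled Tn7 tracer. Read-out: percent inhibition. Replicates: singlicate testing.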
CAL PDZ FP-1 – inhibitors of human CAL PDZ peptide binding; Q9HD26; purified CAL PDZ, TMR-peptide fluorescence polarization, 1 h; inhibition, % at 24.9 µM; 300,000 compounds, 0.92% hits;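 active means mean inhibition of at least 30% with at least half of replicates also reaching 30%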;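 further: 0% = DMSO neutral control and 100% = excess unlabeled competitor peptide PRC23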
CAL PDZ FP-2 – blocks peptide binding to human CAL PDZ domain. inhibition, % at 20 µM. purified CAL PDZ, TMR-peptide fluorescence polarization, 1 h. 330,000 compounds, 0.02% hits. Q9HD26;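 active means highest replicate inhibition of at least 40%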;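 further: plate controls were DMSO neutral control wells for no effect and unlabeled competitor peptide control wells for full effect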
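Assay system – tagged CAL PDZ protein CerCALP, purified · Timing – 1 h at RT · Compound – single point, 20 µM · Measured by – fluorescence polarization from S- and P-plane intensities, G-factor corrected · Evaluation – inhibition from polarization loss · Probe or stimulus – TMR reporter peptide T*-PRC34 · Buffer or medium – pH 7.4 phosphate-saline buffer, reducing agent, detergent, IgG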
DDE Tn6 FP inh – inhibitors of Tn6 peptide binding to human fibrin DD(E). P02675. Fibrin DD(E) TRITC-Tn6 fluorescence polarization displacement. inhibition, % at 8.3 µM. 370,000 compounds, 0.21% hits. AID 720509;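 active means inhibition above a per-campaign cutoff: mean of compounds within control limits plus 3 SD, cut at about 15% in these data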;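 further: 0% = median of all compound wells on the plate and 100% = blocking peptide control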
Arr AP2 block – blocks beta-arrestin peptide binding to AP2 adaptin | FITC-arrestin peptide / GST-AP2 beads, flow cytometry; AP2 beta2 appendage carries R879A mutation | inhibition, % at 10 µM | 340,000 compounds, 0.31% hits | AID 504490;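 active means inhibition above a set limit, near 3 SD of compounds lacking own fluorescence, cut at about 54% in these data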;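 further: plate controls were DMSO wells for no effect and 5 µM unlabelled arrestin peptide for full effect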
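Assay system: GST-AP2 R879A bound to glutathione beads, E. coli-expressed; Medium: PBS with 0.05% Tween 20 and 0.1% BSA; Also added: fluorescein-tagged arrestin peptide at 50 nM final; Timing: 12 min plus 1 h, RT; Measured by: flow cytometry, FL1 (488/535 nm); Evaluation: percent drop in bead-associated FITC signal.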
The depositor's hits bear a star.

Screening Cc1ccc(CNS(=O)(=O)c2ccc(C(F)(F)F)cc2)n1C returned Tn7 DDE FP 6, CAL PDZ FP-1 58*, CAL PDZ FP-2 1, DDE Tn6 FP inh 7 and Arr AP2 block -1.
For O=C(CCl)N1c2ccccc2CCc2ccccc21 the results were Tn7 DDE FP -1, CAL PDZ FP-1 46*, CAL PDZ FP-2 -16, DDE Tn6 FP inh -5 and Arr AP2 block 3.
`CCOc1ccc(CCNC(=O)c2cc3sccc3n2C)cc1OCC` gave Tn7 DDE FP -4, CAL PDZ FP-2 1, DDE Tn6 FP inh -6 and Arr AP2 block 0.
COC(=O)[C@]12C[C@H](CC(=O)NCc3ccccc3)C(=O)N(CCc3ccc(OC)c(OC)c3)C1=C[C@H](COCc1ccccc1)O[C@@H]2C was read as Tn7 DDE FP 8 and DDE Tn6 FP inh 5.
C[C@@H]1ON(C)[C@H]2C[C@H]3c4cc(N5CCCCC5)ccc4CCN3C[C@@H]12 was read as Tn7 DDE FP -6 and DDE Tn6 FP inh -5.
Screening Cc1nn(CC(=O)NCCc2ccccc2)c(=O)c2cccn12 returned Tn7 DDE FP 0, CAL PDZ FP-1 46*, CAL PDZ FP-2 -3, DDE Tn6 FP inh 9 and Arr AP2 block 6.
`O=C(NC(Cc1ccccc1)C(=O)O)/C(=C/c1ccccc1)NC(=O)c1ccco1` (stereo not given) gave Tn7 DDE FP 2, CAL PDZ FP-1 63*, CAL PDZ FP-2 0, DDE Tn6 FP inh 0 and Arr AP2 block -5.
Screening Fc1cccc2sc(N3CCCCC3)nc12 returned Tn7 DDE FP 1, CAL PDZ FP-1 37*, CAL PDZ FP-2 -1, DDE Tn6 FP inh -6 and Arr AP2 block -6.
CCc1ccc(NC2=CC(=O)CC(c3ccco3)C2)cc1 (stereo not given) was read as Tn7 DDE FP -1, CAL PDZ FP-1 50*, CAL PDZ FP-2 -1, DDE Tn6 FP inh -14 and Arr AP2 block 22.
For O=C(Nc1c(F)cc(F)cc1Br)c1cc(-c2ccc(O)cc2)on1 the results were Tn7 DDE FP -2, CAL PDZ FP-1 -2, CAL PDZ FP-2 -1, DDE Tn6 FP inh -3 and Arr AP2 block 1.
O=C(CSc1nnc(N2CCCC2)n1-c1ccccc1Cl)N1CCN(c2ccccn2)CC1 was read as Tn7 DDE FP 4, CAL PDZ FP-1 40*, CAL PDZ FP-2 0, DDE Tn6 FP inh -3 and Arr AP2 block 2.
For Cc1nc(N2CCN(C(=O)C3CC3)CC2)c2c3c(sc2n1)CC(C)CC3 (stereo not given) the results were Tn7 DDE FP 1 and DDE Tn6 FP inh -7.
C/C(C=NNC(=O)c1cc(-c2ccc(Cl)cc2)n[nH]1)=C\c1ccccc1 was read as Tn7 DDE FP -8 and DDE Tn6 FP inh 0.
For COc1ccc(CNC(=O)CN(CC2CCCO2)C(=O)CNS(=O)(=O)c2ccccc2)cc1 (stereo not given) the results were Tn7 DDE FP 0, CAL PDZ FP-1 -3, CAL PDZ FP-2 0, DDE Tn6 FP inh 4 and Arr AP2 block -1.
Screening O=C(NCC(c1ccco1)N1CCN(c2ccccc2)CC1)C(=O)NC1CCCC1 (stereo not given) returned Tn7 DDE FP -3, CAL PDZ FP-2 0, DDE Tn6 FP inh 1 and Arr AP2 block 16.
Screening Cc1ccccc1NC(=O)CN1CCN(c2nc(-c3ccccc3)cs2)CC1 returned Tn7 DDE FP -4 and DDE Tn6 FP inh -1.
Cc1nn(C)c(C)c1C1Nc2ccccc2C(=O)N1O (stereo not given) was read as Tn7 DDE FP -4, CAL PDZ FP-1 14, CAL PDZ FP-2 0, DDE Tn6 FP inh -2 and Arr AP2 block 7.
CCCC(=O)N1CCC[C@]2(CC[C@H](CCC(C)=O)O2)C1 was read as Tn7 DDE FP 4 and DDE Tn6 FP inh 2.
Cc1cc(=O)n2nc(N3CCC(C(=O)NCc4cccc(Br)c4)CC3)sc2n1 was read as Tn7 DDE FP 2, CAL PDZ FP-1 119*, CAL PDZ FP-2 -1, DDE Tn6 FP inh 3 and Arr AP2 block -1.
O=C(C(=O)N1CCCc2ccccc21)c1cn(CC(=O)N2CCOCC2)c2ccccc12 was read as Tn7 DDE FP 3, CAL PDZ FP-1 5, CAL PDZ FP-2 0, DDE Tn6 FP inh 1 and Arr AP2 block -9.
COc1cc(OC)cc(C(=O)NNC(=S)NC(=O)c2cccnc2)c1 was read as Tn7 DDE FP -1, CAL PDZ FP-1 61*, CAL PDZ FP-2 -1, DDE Tn6 FP inh 7 and Arr AP2 block -11.
O=C(COC(=O)c1ccc(Br)o1)NCc1ccc(Cl)cc1 was read as Tn7 DDE FP 1, CAL PDZ FP-1 31*, CAL PDZ FP-2 0, DDE Tn6 FP inh 2 and Arr AP2 block 8.
C[C@H]1[C@@H](OC(=O)NCc2cccs2)CC[C@@]23CCCN2C(=O)CCC[C@@H]13 was read as Tn7 DDE FP 3 and DDE Tn6 FP inh 5.
For Cc1cccc(Cn2cc(CN3CC(N(C)CCOC(=O)c4cc(C)cc(C)c4)CS3(=O)=O)nn2)c1 (stereo not given) the results were Tn7 DDE FP -2 and DDE Tn6 FP inh -5.
COC(=O)[C@]12C[C@H](CC(=O)NCCc3ccccc3OC)C(=O)N(Cc3cccc4ccccc34)C1=C[C@H](COCc1ccccc1)O[C@@H]2C was read as Tn7 DDE FP 2 and DDE Tn6 FP inh 5.
For Cc1ccc2c(CC(=O)N3CCN(S(=O)(=O)c4ccccc4)CC3)coc2c1 the results were Tn7 DDE FP 13, CAL PDZ FP-1 -3, CAL PDZ FP-2 -2, DDE Tn6 FP inh -4 and Arr AP2 block 19.
O=C(Nc1cccc(O)c1)c1cc(-c2ccc3c(c2)OCO3)on1 was read as Tn7 DDE FP -1, CAL PDZ FP-1 60*, CAL PDZ FP-2 -3, DDE Tn6 FP inh 1 and Arr AP2 block -2.
`O=C(/C=C/c1cccc([N+](=O)[O-])c1)NCCSCc1cccc(Cl)c1` gave Tn7 DDE FP -3, CAL PDZ FP-1 52*, CAL PDZ FP-2 0, DDE Tn6 FP inh -7 and Arr AP2 block 13.
Screening CC(=O)Nc1ccc(S(=O)(=O)NCCc2c[nH]c3ccc(C)cc23)cc1 returned Tn7 DDE FP -11, CAL PDZ FP-1 31*, CAL PDZ FP-2 -2, DDE Tn6 FP inh 6 and Arr AP2 block 11.
Screening CCN(C(=O)c1ccc(=O)[nH]c1)c1c(N)n(Cc2ccccc2)c(=O)[nH]c1=O returned Tn7 DDE FP -3, CAL PDZ FP-2 -1, DDE Tn6 FP inh 4 and Arr AP2 block -2.
`Cc1cccc(NC(=O)c2sccc2-n2cccc2)c1C` gave Tn7 DDE FP -1, CAL PDZ FP-1 32*, DDE Tn6 FP inh -3 and Arr AP2 block -3.
For CC(O)CNCCNCc1cccs1 (stereo not given) the results were Tn7 DDE FP -6, CAL PDZ FP-1 47*, CAL PDZ FP-2 14, DDE Tn6 FP inh -1 and Arr AP2 block -1.
CC(=O)c1ccc(NC(=O)Cn2cnc(S(=O)(=O)N3CCCC3)c2)cc1 was read as CAL PDZ FP-1 44*, CAL PDZ FP-2 -1 and Arr AP2 block 10.
